Data taken from ChEMBL document CHEMBL3774372, “Design, physico-chemical properties and biological evaluation of some new N-[(phenoxy)alkyl]- and N-{2-[2-(phenoxy)ethoxy]ethyl}aminoalkanols as anticonvulsant agents” (Bioorg Med Chem, 2016).
pIC50: −log10 of the molar value. Calls of active or inactive are those of the source. No cut-off for these calls is given here.

Key:
[1] = test system: Mus musculus; assay: Anticonvulsant activity in mouse assessed as protection against maximal electric shock-induced seizures at 30 mg/kg, ip measured after 1 hr; type: functional, organism-based
In short: (§1)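 Mice dosed ip with suspension in 0.5% methylcellulose; maximal electroshock applied at the listed time after dosing. Protection = abolition of hindlimb tonic extension component of seizure; reported as animals protected/animals tested.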

[2] = test system: Mus musculus; assay: Neurotoxicity in mouse at 30 mg/kg, ip after 4 hrs by rotarod test; type: toxicity, organism-based; conditions: in vivo
In short: (§2)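 Mice were dosed ip with compound suspended in 0.5% methylcellulose. Rotarod: a 1 in. knurled rod turning at 6 rpm. Neurotoxicity was scored as failure to stay on the rod for at least 1 min in each of three trials. Results are given as the number of animals affected out of the number tested.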

[3] = test system: Mus musculus; assay: Anticonvulsant activity in mouse assessed as protection against 6 Hz psychomotor seizure at 100 mg/kg, ip after 2 hrs; type: functional, organism-based
In short: (§3)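 Suspension in 0.5% methylcellulose given ip to mice; corneal stimulation with 0.2 ms monopolar rectangular pulses at 6 Hz for 3 s from a constant current device, mice restrained then released to observation cage. Protected if normal exploratory behaviour resumed within 10 s of stimulation. Scored as protected/tested, 4 mice per group.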

[4] = test system: Mus musculus; assay: Neurotoxicity in mouse at 100 mg/kg, ip after 4 hrs by rotarod test; type: toxicity, organism-based; conditions: in vivo; in short: as §2
[5] = test system: Mus musculus; assay: Neurotoxicity in mouse at 30 mg/kg, ip after 1 hr by rotarod test; type: toxicity, organism-based; conditions: in vivo
[6] = test system: Rattus norvegicus; assay: Neurotoxicity in rat at 30 mg/kg, po after 2 hrs by rotarod test; type: toxicity, organism-based; conditions: in vivo
[7] = test system: Mus musculus; assay: Anticonvulsant activity in mouse assessed as protection against maximal electric shock-induced seizures at 30 mg/kg, ip measured after 4 hrs; type: functional, organism-based; in short: as §1
[8] = test system: Mus musculus; assay: Neurotoxicity in mouse at 30 mg/kg, ip after 0.5 hrs by rotarod test; type: toxicity, organism-based; conditions: in vivo; in short: as §2
[9] = test system: Mus musculus; assay: Anticonvulsant activity in mouse assessed as protection against maximal electric shock-induced seizures at 100 mg/kg, ip measured after 0.5 hrs; type: functional, organism-based; in short: as §1
[10] = test system: Mus musculus; assay: Neurotoxicity in mouse at 100 mg/kg, ip after 1 hr by rotarod test; type: toxicity, organism-based; conditions: in vivo; in short: as §2
[11] = test system: Rattus norvegicus; assay: Anticonvulsant activity in rat assessed as protection against maximal electric shock-induced seizures at 30 mg/kg, po measured after 0.5 hrs; type: functional, organism-based
In short: (§4)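 Rats dosed ip or orally as 0.5% methylcellulose suspension; maximal electroshock at listed time. Protection = abolition of hindlimb tonic extension; 4 rats per group, scored protected/tested.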

[12] = test system: Mus musculus; assay: Neurotoxicity in mouse at 100 mg/kg, ip after 2 hrs by rotarod test; type: toxicity, organism-based; conditions: in vivo; in short: as §2
[13] = test system: Rattus norvegicus; assay: Neurotoxicity in rat at 30 mg/kg, po after 4 hrs by rotarod test; type: toxicity, organism-based; conditions: in vivo
[14] = test system: Mus musculus; assay: Neurotoxicity in mouse at 30 mg/kg, ip after […] by rotarod test; type: toxicity, organism-based; conditions: in vivo
[15] = test system: Rattus norvegicus; assay: Neurotoxicity in rat at 30 mg/kg, ip after 2 hrs by rotarod test; type: toxicity, organism-based; conditions: in vivo
[16] = test system: Mus musculus; assay: Anticonvulsant activity in mouse assessed as protection against maximal electric shock-induced seizures at 100 mg/kg, ip measured after 4 hrs; type: functional, organism-based; in short: as §1
[17] = test system: Mus musculus; assay: Anticonvulsant activity in mouse assessed as protection against maximal electric shock-induced seizures at 100 mg/kg, ip measured after […]; type: functional, organism-based
[18] = test system: Rattus norvegicus; assay: Anticonvulsant activity in rat assessed as protection against maximal electric shock-induced seizures at 30 mg/kg, po measured after […]; type: functional, organism-based
[19] = test system: Rattus norvegicus; assay: Anticonvulsant activity in rat assessed as protection against maximal electric shock-induced seizures at 30 mg/kg, po measured after 1 hr; type: functional, organism-based; in short: as §4
[20] = test system: Rattus norvegicus; assay: Neurotoxicity in rat at 30 mg/kg, po after […] by rotarod test; type: toxicity, organism-based; conditions: in vivo
[21] = test system: Rattus norvegicus; assay: Anticonvulsant activity in rat assessed as protection against maximal electric shock-induced seizures at 30 mg/kg, po measured after 4 hrs; type: functional, organism-based; in short: as §4
[22] = test system: Rattus norvegicus; assay: Neurotoxicity in rat at 30 mg/kg, ip after 4 hrs by rotarod test; type: toxicity, organism-based; conditions: in vivo
[23] = test system: Rattus norvegicus; assay: Neurotoxicity in rat at 30 mg/kg, ip after 1 hr by rotarod test; type: toxicity, organism-based; conditions: in vivo
[24] = test system: Rattus norvegicus; assay: Neurotoxicity in rat at 30 mg/kg, ip after […] by rotarod test; type: toxicity, organism-based; conditions: in vivo
[25] = test system: Mus musculus; assay: Anticonvulsant activity in mouse assessed as protection against maximal electric shock-induced seizures at 100 mg/kg, ip measured after 1 hr; type: functional, organism-based; in short: as §1
[26] = test system: Rattus norvegicus; assay: Neurotoxicity in rat at 30 mg/kg, po after 1 hr by rotarod test; type: toxicity, organism-based; conditions: in vivo
[27] = test system: Rattus norvegicus; assay: Anticonvulsant activity in rat assessed as protection against maximal electric shock-induced seizures at 30 mg/kg, ip measured after 1 hr; type: functional, organism-based; in short: as §4
[28] = test system: Rattus norvegicus; assay: Anticonvulsant activity in rat assessed as protection against maximal electric shock-induced seizures at 30 mg/kg, po measured after 2 hrs; type: functional, organism-based; in short: as §4
[29] = test system: Rattus norvegicus; assay: Neurotoxicity in rat at 30 mg/kg, po after 0.5 hrs by rotarod test; type: toxicity, organism-based; conditions: in vivo
[30] = test system: Mus musculus; assay: Anticonvulsant activity in mouse assessed as protection against 6 Hz psychomotor seizure at 100 mg/kg, ip after 4 hrs; type: functional, organism-based; in short: as §3
[31] = test system: Rattus norvegicus; assay: Anticonvulsant activity in rat assessed as protection against maximal electric shock-induced seizures at 30 mg/kg, ip measured after 4 hrs; type: functional, organism-based; in short: as §4
[32] = test system: Rattus norvegicus; assay: Neurotoxicity in rat at 30 mg/kg, ip after 0.5 hrs by rotarod test; type: toxicity, organism-based; conditions: in vivo
[33] = test system: Mus musculus; assay: Anticonvulsant activity in mouse assessed as protection against 6 Hz psychomotor seizure at 100 mg/kg, ip after 1 hr; type: functional, organism-based; in short: as §3
[34] = test system: Mus musculus; assay: Anticonvulsant activity in mouse assessed as protection against 6 Hz psychomotor seizure at 100 mg/kg, ip after 0.5 hrs; type: functional, organism-based; in short: as §3
[35] = Displacement of [3H]D888 from rat cerebral cortex L-type calcium channel verapamil binding site; type: tissue-based
[36] = biological target: Muscarinic acetylcholine receptor M5 (Homo sapiens, UniProt P08912); assay: Displacement of [3H]4-DAMP from human recombinant muscarinic M5 receptor expressed in CHO cells; type: cell-based
[37] = biological target: 5-hydroxytryptamine receptor 2B (Homo sapiens, UniProt P41595); assay: Displacement of [125I](+/-)DOI from human recombinant 5-HT2B receptor expressed in CHO cells; type: cell-based
[38] = […] from rat cerebral cortex GABA-gated chloride channel; type: tissue-based

Sequence of Muscarinic acetylcholine receptor M5 (P08912 whole entry): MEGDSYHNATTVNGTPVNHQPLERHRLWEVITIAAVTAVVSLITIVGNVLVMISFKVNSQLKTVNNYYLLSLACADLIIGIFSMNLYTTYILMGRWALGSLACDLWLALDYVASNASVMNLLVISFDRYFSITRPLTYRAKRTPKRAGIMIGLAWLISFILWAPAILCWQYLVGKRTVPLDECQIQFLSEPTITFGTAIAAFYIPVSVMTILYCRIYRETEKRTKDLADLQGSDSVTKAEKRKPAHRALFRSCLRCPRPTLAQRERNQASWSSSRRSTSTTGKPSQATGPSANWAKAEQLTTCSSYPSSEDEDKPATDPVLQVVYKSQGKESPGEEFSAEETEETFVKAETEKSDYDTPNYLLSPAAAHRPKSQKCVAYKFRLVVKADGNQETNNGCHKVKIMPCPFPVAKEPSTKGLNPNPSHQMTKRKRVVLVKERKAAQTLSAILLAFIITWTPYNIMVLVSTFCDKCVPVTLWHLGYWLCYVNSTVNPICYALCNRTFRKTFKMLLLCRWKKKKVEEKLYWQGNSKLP
Sequence of 5-hydroxytryptamine receptor 2B (P41595 whole entry): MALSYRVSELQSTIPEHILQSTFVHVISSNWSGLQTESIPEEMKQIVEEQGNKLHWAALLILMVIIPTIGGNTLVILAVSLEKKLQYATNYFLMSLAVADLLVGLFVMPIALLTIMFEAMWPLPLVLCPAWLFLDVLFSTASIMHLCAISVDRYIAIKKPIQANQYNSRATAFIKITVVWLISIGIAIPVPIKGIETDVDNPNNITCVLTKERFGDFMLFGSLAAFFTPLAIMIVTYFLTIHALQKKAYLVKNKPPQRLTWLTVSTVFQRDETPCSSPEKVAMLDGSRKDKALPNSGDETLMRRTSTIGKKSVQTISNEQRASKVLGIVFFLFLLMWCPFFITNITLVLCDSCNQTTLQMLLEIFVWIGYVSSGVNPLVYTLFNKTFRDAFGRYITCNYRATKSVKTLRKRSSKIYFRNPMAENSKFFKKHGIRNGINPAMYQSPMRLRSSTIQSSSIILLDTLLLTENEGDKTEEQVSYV

## Cc1cccc(OCCCN2CCCC(O)C2)c1C (configuration not stated)
[1]
  Activity: inactive
[2]
  Activity: Non-toxic
[3]
  Activity: inactive
[4]
  Activity: Non-toxic
[5]
  Activity: Non-toxic
[6]
  Activity: Non-toxic
[7]
  Activity: inactive
[8]
  Activity: Non-toxic
[9]
  Activity: Active
[10]
  Activity: Non-toxic
[11]
  Activity: inactive
[12]
  Activity: Non-toxic
[13]
  Activity: Non-toxic
[14]
  Activity: Non-toxic
[15]
  Activity: Non-toxic
[16]
  Activity: inactive
[17]
  Activity: Active
[18]
  Activity: inactive
[19]
  Activity: inactive
[20]
  Activity: Non-toxic
[21]
  Activity: inactive
[22]
  Activity: Non-toxic
[23]
  Activity: Non-toxic
[24]
  Activity: Non-toxic
[25]
  Activity: Active
[26]
  Activity: Non-toxic
[27]
  Activity: inactive
[28]
  Activity: inactive
[29]
  Activity: Non-toxic
[30]
  Activity: inactive
[31]
  Activity: inactive
[32]
  Activity: Non-toxic

## Cc1ccc(OCCNC(C)CO)c(C)c1 (configuration not stated)
[3]
  Activity: inactive
[4]
  Activity: Non-toxic
[12]
  Activity: Non-toxic
[33]
  Activity: inactive
[34]
  Activity: inactive
[30]
  Activity: inactive

## COc1ccc(CCN(C)CCCC(C#N)(c2cc(OC)c(OC)c(OC)c2)C(C)C)cc1OC (configuration not stated) [GALLOPAMIL]
[35]
  pIC50: 7.82

## C[N+]1(C)CCC(OC(=O)C(c2ccccc2)c2ccccc2)CC1 [4-DAMP]
[36]
  pIC50: 9.49

## COc1cc(CC(C)N)c(OC)cc1I (racemic)
[37]
  pIC50: 8.60

## C=C(C)[C@@H]1[C@H]2OC(=O)[C@@H]1[C@]1(O)C[C@H]3O[C@]34C(=O)O[C@H]2[C@]14C [PICROTOXININ]
[38]
  pIC50: 7.11
